Assay [1] has as its target Toll-like receptor 2 (Homo sapiens, UniProt O60603). Kind of assay: Inhibition of biotin labelled Pam2CSK4 binding to His tagged human TLR2 after 45 mins by AlphaScreen assay. Put shortly: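 Competitive binding was measured by AlphaScreen using His-tagged human TLR2 protein and biotinylated Pam2CSK4 as the tracer ligand. Competing ligands displace Pam2CSK4-biotin and lower the luminescent proximity signal.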
(Alpha assays give light when donor and acceptor beads are brought close together.)

The subject of assay [2] is THP-1. As to the kind of experiment: Immunostimulatory activity in human THP1 cells assessed as increase in TNF-alpha production at 1 to 100 nM after 24 hrs by ELISA. It counts as functional, cell-based. A general note: An ELISA detects its analyte on a solid surface through an enzyme-linked reagent.
Assay [3] concerns the target Toll-like receptor 2 (Mus musculus, UniProt Q9QUN7). Kind of assay: Inhibition of biotin labelled Pam2CSK4 binding to mouse TLR2 Fc chimera protein after 45 mins by AlphaScreen assay.
For assay [4], the system named is RAW264.7. As to the kind of experiment: Immunostimulatory activity in mouse RAW264.7 cells assessed as increase in TNF-alpha production at 1 to 100 nM after 24 hrs by ELISA. It counts as functional, cell-based.
The test system of assay [5] is THP-1. As to the kind of experiment: Immunostimulatory activity in human THP1 cells assessed as increase in IL-6 production at 1 to 100 nM after 24 hrs by ELISA. It counts as functional, cell-based. In a few lines:
(§1)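 PMA-differentiated THP-1 human monocytic cells were incubated with a range of ligand concentrations. Secreted IL-6 was measured by ELISA. Data are mean ± standard error of triplicate values, and similar results were obtained in two or three independent experiments.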

Assay [6] relates to RAW264.7. As to the kind of experiment: Immunostimulatory activity in mouse RAW264.7 cells assessed as increase in IL-6 production at 1 to 100 nM after 24 hrs by ELISA. In kind it is functional, cell-based. Put shortly:
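Murine RAW264.7 macrophages were incubated with various ligand concentrations, and secreted IL-6 was quantified by ELISA. Values are mean ± standard error of triplicates, with results reproduced in two or three independent experiments.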

Assay [7] has as its system THP-1. As to the kind of experiment: Immunostimulatory activity in human THP1 cells assessed as increase in TNF-alpha production after 24 hrs by ELISA. In kind it is functional, cell-based.
Assay [8] relates to THP-1. Kind of assay: Immunostimulatory activity in human THP1 cells assessed as increase in IL-6 production after 24 hrs by ELISA. It counts as functional, cell-based. Put shortly: as §1

The term IC50 denotes the midpoint of a concentration-inhibition curve.

Active and inactive are the calls of the source. No cut-off for these calls is given here. Where a SMILES comes first, the peptide text is derived from it. The star is where a group is joined. Propyl(2R-PamO,3-PamO) = CCCCCCCCCCCCCCCC(=O)OC[C@H](C*)OC(=O)CCCCCCCCCCCCCCC; X1 = CCCCCCCCCCCCCCCC(=O)OC[C@H](C*)OC(=O)CCCCCNC(=O)CCCCCCCC; X2 = CCCCCCCCCCCCCCCC(=O)OC[C@H](C*)OC(=O)CCNC(=O)CCCCCCCCCCC; X3 = CCCCCCCCCCCCCCCC(=O)OC[C@H](C*)OC(=O)CCCNC(=O)CCCCCCCCCC; X4 = CCCCCCCCCCCCCCCC(=O)OC[C@H](C*)OC(=O)CCCCCCNC(=O)CCCCCCC; X5 = CCCCCCCCCCCCCCCC(=O)OC[C@H](C*)OC(=O)CCCCNC(=O)CCCCCCCCC; X6 = CCCCCCCCCCCCCCCC(=O)O[C@H](COC(=O)CCCCCCCCCCNC(=O)CCC)C*; X7 = CCCCCCCCCCCCCCCC(=O)O[C@H](COC(=O)CCCCCCCCNC(=O)CCCCC)C*; X8 = CCCCCCCCCCCCCCCC(=O)O[C@H](COC(=O)CCCCCCCCCCCNC(=O)CC)C*; X9 = CCCCCCCCCCCCCCCC(=O)O[C@H](COC(=O)CCCCCCCCCNC(=O)CCCC)C*

Sequence of Toll-like receptor 2 (Homo sapiens, UniProt O60603) (O60603 whole entry): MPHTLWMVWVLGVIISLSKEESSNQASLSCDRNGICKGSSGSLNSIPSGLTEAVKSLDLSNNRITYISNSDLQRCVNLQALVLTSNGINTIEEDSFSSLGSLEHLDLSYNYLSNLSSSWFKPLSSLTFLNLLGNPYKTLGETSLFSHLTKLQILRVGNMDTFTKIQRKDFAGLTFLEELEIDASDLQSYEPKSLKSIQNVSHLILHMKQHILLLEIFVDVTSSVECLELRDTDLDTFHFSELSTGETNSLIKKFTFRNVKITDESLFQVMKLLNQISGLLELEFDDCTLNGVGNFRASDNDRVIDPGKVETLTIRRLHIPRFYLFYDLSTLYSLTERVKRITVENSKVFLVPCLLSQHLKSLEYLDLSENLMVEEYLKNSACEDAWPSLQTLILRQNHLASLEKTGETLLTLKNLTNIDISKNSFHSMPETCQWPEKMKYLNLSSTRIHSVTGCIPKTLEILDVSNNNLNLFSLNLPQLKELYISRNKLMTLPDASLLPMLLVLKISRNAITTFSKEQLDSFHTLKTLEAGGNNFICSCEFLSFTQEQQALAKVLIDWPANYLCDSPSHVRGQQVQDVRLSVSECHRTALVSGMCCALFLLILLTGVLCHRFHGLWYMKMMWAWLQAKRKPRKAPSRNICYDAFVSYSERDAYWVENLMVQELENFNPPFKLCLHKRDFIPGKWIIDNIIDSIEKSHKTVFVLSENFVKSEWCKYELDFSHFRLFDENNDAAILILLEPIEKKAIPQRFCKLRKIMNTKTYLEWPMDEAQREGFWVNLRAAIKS
Sequence of Toll-like receptor 2 (Mus musculus, UniProt Q9QUN7) (Q9QUN7 whole entry): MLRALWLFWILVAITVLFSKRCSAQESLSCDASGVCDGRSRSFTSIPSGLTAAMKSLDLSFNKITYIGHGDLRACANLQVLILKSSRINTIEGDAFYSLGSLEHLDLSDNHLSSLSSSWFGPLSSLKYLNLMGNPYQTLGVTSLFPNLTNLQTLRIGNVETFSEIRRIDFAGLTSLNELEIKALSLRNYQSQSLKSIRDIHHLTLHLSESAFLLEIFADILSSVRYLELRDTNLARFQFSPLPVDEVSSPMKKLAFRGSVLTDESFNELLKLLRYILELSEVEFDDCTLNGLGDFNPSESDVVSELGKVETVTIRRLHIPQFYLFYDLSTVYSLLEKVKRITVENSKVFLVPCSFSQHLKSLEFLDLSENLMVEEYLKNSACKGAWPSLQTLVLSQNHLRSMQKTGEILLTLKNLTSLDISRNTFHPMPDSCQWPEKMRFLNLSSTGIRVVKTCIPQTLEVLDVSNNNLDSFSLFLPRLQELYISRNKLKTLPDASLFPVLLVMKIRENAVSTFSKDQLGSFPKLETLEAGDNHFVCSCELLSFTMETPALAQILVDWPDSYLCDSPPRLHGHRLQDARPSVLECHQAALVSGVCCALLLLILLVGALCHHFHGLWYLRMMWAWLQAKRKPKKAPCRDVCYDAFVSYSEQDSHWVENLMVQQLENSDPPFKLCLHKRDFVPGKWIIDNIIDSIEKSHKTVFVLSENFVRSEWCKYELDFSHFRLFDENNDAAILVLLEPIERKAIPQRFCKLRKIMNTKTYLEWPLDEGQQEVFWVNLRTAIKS

For the molecule `CCCCCCCCCCCCCCCC(=O)OC[C@H](CSC[C@H](N)C(=O)N[C@@H](CO)C(=O)N[C@@H](CCCCN)C(=O)N[C@@H](CCCCN)C(=O)N[C@@H](CCCCN)C(=O)N[C@@H](CCCCN)C(=O)O)OC(=O)CCCCCCCCCCCCCCC` (H-C(Propyl(2R-PamO,3-PamO))SKKKK-OH), the IC50 is 0.426 to 0.55 µM at Toll-like receptor 2 [1] and 0.349 µM at Toll-like receptor 2 [3]. The result with THP-1 [2] and in the assay with RAW264.7 [4] was inactive.

Regarding `CCCCCCCCCCCCCCCC(=O)OC[C@H](CSC[C@H](N)C(=O)N[C@@H](CO)C(=O)N[C@@H](CCCCN)C(=O)N[C@@H](CCCCN)C(=O)N[C@@H](CCCCN)C(=O)N[C@@H](CCCCN)C(=O)O)OC(=O)CCCCCNC(=O)CCCCCCCC` (H-C(X1)SKKKK-OH), the outcome in the assay on THP-1 [5], in the assay with RAW264.7 [6], in the assay on THP-1 [2] and in the assay on RAW264.7 [4] was Active. For the same molecule, the IC50 at Toll-like receptor 2 [1] and at Toll-like receptor 2 [3] was 4.75 µM each time.

In the case of `CCCCCCCCCCCCCCCC(=O)OC[C@H](CSC[C@H](N)C(=O)N[C@@H](CO)C(=O)N[C@@H](CCCCN)C(=O)N[C@@H](CCCCN)C(=O)N[C@@H](CCCCN)C(=O)N[C@@H](CCCCN)C(=O)O)OC(=O)CCNC(=O)CCCCCCCCCCC` (H-C(X2)SKKKK-OH), the outcome in the assay with THP-1 [5], in the assay on RAW264.7 [6], in the assay with THP-1 [2] and with RAW264.7 [4] was Active. Further, the IC50 is 1.68 µM at Toll-like receptor 2 [1] and 1.04 µM at Toll-like receptor 2 [3].

With `CCCCCCCCCCCCCCCC(=O)OC[C@H](CSC[C@H](N)C(=O)N[C@@H](CO)C(=O)N[C@@H](CCCCN)C(=O)N[C@@H](CCCCN)C(=O)N[C@@H](CCCCN)C(=O)N[C@@H](CCCCN)C(=O)O)OC(=O)CCCNC(=O)CCCCCCCCCC` (H-C(X3)SKKKK-OH), the outcome in the assay on THP-1 [5], with RAW264.7 [6], with THP-1 [2] and with RAW264.7 [4] was Active. The half-maximal inhibitory concentration (IC50) at Toll-like receptor 2 [1] was determined as 1.96 µM; at Toll-like receptor 2 [3], 1.38 µM.

For the molecule `CCCCCCCCCCCCCCCC(=O)OC[C@H](CSC[C@H](N)C(=O)N[C@@H](CO)C(=O)N[C@@H](CCCCN)C(=O)N[C@@H](CCCCN)C(=O)N[C@@H](CCCCN)C(=O)N[C@@H](CCCCN)C(=O)O)OC(=O)CCCCCCNC(=O)CCCCCCC` (H-C(X4)SKKKK-OH), the outcome in the assay on THP-1 [5], in the assay with RAW264.7 [6], in the assay on THP-1 [2] and with RAW264.7 [4] was Active. Moreover, the results for the half-maximal inhibitory concentration (IC50) on Toll-like receptor 2 [1] and at Toll-like receptor 2 [3] were 3.37 µM and 5.69 µM, respectively.

Turning to `CCCCCCCCCCCCCCCC(=O)OC[C@H](CSC[C@H](N)C(=O)N[C@@H](CO)C(=O)N[C@@H](CCCCN)C(=O)N[C@@H](CCCCN)C(=O)N[C@@H](CCCCN)C(=O)N[C@@H](CCCCN)C(=O)O)OC(=O)CCCCNC(=O)CCCCCCCCC` (H-C(X5)SKKKK-OH), the outcome in the assay on THP-1 [5], in the assay with RAW264.7 [6], in the assay with THP-1 [2] and in the assay on RAW264.7 [4] was Active. Moreover, the IC50 at Toll-like receptor 2 [1] came out at 4.65 µM; at Toll-like receptor 2 [3] it was 5.61 µM.

For `CCCCCCCCCCCCCCCC(=O)O[C@H](COC(=O)CCCCCCCCCCNC(=O)CCC)CSC[C@H](N)C(=O)N[C@@H](CO)C(=O)N[C@@H](CCCCN)C(=O)N[C@@H](CCCCN)C(=O)N[C@@H](CCCCN)C(=O)N[C@@H](CCCCN)C(=O)O` (H-C(X6)SKKKK-OH), the Activity result with THP-1 [7] and with THP-1 [8] was “Dose-dependent effect” throughout. Besides, the IC50 at Toll-like receptor 2 [1] was determined as 4.36 µM.

As to `CCCCCCCCCCCCCCCC(=O)O[C@H](COC(=O)CCCCCCCCNC(=O)CCCCC)CSC[C@H](N)C(=O)N[C@@H](CO)C(=O)N[C@@H](CCCCN)C(=O)N[C@@H](CCCCN)C(=O)N[C@@H](CCCCN)C(=O)N[C@@H](CCCCN)C(=O)O` (H-C(X7)SKKKK-OH), the Activity result in the assay on THP-1 [7] and in the assay on THP-1 [8] was “Dose-dependent effect” in each case. For the same molecule, the IC50 at Toll-like receptor 2 [1] is 7.52 µM.

With `CCCCCCCCCCCCCCCC(=O)O[C@H](COC(=O)CCCCCCCCCCCNC(=O)CC)CSC[C@H](N)C(=O)N[C@@H](CO)C(=O)N[C@@H](CCCCN)C(=O)N[C@@H](CCCCN)C(=O)N[C@@H](CCCCN)C(=O)N[C@@H](CCCCN)C(=O)O` (H-C(X8)SKKKK-OH), the Activity entry with THP-1 [7] and in the assay with THP-1 [8] was “Dose-dependent effect” each time. At Toll-like receptor 2 [1], this molecule gave an IC50 of 3.94 µM.

As to `CCCCCCCCCCCCCCCC(=O)O[C@H](COC(=O)CCCCCCCCCNC(=O)CCCC)CSC[C@H](N)C(=O)N[C@@H](CO)C(=O)N[C@@H](CCCCN)C(=O)N[C@@H](CCCCN)C(=O)N[C@@H](CCCCN)C(=O)N[C@@H](CCCCN)C(=O)O` (H-C(X9)SKKKK-OH), the Activity entry in the assay on THP-1 [7] and with THP-1 [8] was “Dose-dependent effect” throughout. The molecule further gave an IC50 on Toll-like receptor 2 [1] of 6.43 µM.

(Values after ChEMBL document CHEMBL4219181, “Site-specific effect of polar functional group-modification in lipids of TLR2 ligands for modulating the ligand immunostimulatory activity” (Bioorg Med Chem Lett, 2018).)
